# Results as given in ChEMBL document CHEMBL1134785, “Synthesis and biological evaluation of prostaglandin-F alkylphosphinic acid derivatives as bone anabolic agents for the treatment of osteoporosis” (J Med Chem, 2001).
# Legend:
# [1] = molecular target: T1, Prostaglandin E2 receptor EP3 subtype (Homo sapiens, UniProt P43115); assay: In vitro binding at EP3 human prostaglandin receptor using [3H]PGE-2 as radioligand
# T1 sequence (P43115 whole entry): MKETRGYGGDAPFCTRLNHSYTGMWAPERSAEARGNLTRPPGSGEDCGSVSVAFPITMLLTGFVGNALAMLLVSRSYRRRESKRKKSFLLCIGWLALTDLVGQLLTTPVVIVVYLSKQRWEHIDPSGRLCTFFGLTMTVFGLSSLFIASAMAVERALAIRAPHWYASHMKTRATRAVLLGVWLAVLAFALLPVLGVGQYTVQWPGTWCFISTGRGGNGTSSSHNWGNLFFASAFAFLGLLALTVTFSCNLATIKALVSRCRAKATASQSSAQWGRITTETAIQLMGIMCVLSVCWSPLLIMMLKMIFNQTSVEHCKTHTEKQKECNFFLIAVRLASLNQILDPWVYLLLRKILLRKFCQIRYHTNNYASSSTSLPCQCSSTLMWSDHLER
# Summary of the method: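 Receptors stably expressed in CHO cells, collected 4-5 days after seeding. Membranes made by lysis (Tris, EDTA, protease inhibitors) and 100000g pellet, then resuspended at 1 mg protein/mL in TME. Radioligands at 5 nM: [3H]PGE2 for EP2/EP3/EP4, [3H]Iloprost for IP, [3H]SQ-29548 for TP. Competition binding with filtration and counting.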
# Rattus norvegicus [2] = assay: Bone formation rate/bone volume (%/year)bone measured Histomorphometrically after a dose of 300 ug/kg in proximal tibial metaphysis; assay type: functional; conditions: at 300 µg/kg
# Rattus norvegicus [3] = assay: Bone Volume /Tissue Volume (%)measured Histomorphometrically after a dose of 10 ug/kg in proximal tibial metaphysis; assay type: functional; conditions: at 10 µg/kg
# Rattus norvegicus [4] = assay: Bone Volume /Tissue Volume (%)measured Histomorphometrically after a dose of 100 ug/kg in proximal tibial metaphysis; assay type: functional; conditions: at 100 µg/kg
# Rattus norvegicus [5] = assay: Bone Volume /Tissue Volume (%)measured Histomorphometrically after a dose of 300 ug/kg in proximal tibial metaphysis; assay type: functional; conditions: at 300 µg/kg
# Rattus norvegicus [6] = assay: Bone formation rate/bone volume (%/year) bone measured histomorphometrically after a dose of 100 ug/kg in proximal tibial metaphysis; assay type: functional; conditions: at 100 µg/kg
# Rattus norvegicus [7] = assay: Bone formation rate/tissue volume (%/year) bone measured histomorphometrically after a dose of 3000 ug/kg in proximal tibial metaphysis; assay type: functional; conditions: at 3000 µg/kg
# Rattus norvegicus [8] = assay: Derived trabecular no […]measured using micro Computed Tomography(CT) after a dose of 3000 ug/kg in Vertebral Bone; assay type: functional, Trabecula
# Summary of the method: (§1)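 Micro-CT of the fifth lumbar vertebra, measuring cancellous bone volume and architecture. Rats were 6 months old, OVX 60 days before treatment, then dosed daily for 60 days. Test-agent doses were 10–3000 µg/kg, given as a once-daily subcutaneous injection; 6 mg/kg/day was given to the positive-control group. Groups were compared with vehicle by ANOVA plus LSD test.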
# Rattus norvegicus [9] = assay: Derived trabecular thickness (um) measured using micro Computed Tomography(CT) after a dose of 1000 ug/kg in Vertebral Bone; assay type: functional, Trabecula; summary of the method: as §1
# Rattus norvegicus [10] = assay: Endosteal eroded surface(%) measured Histomorphometrically after a dose of 100 ug/kg in tibial diaphysis; assay type: functional
# Summary of the method: (§2)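 Tibial histomorphometry in 6-month-old rats, OVX 60 days before treatment, then daily injection for 60 days. Vehicle was acetate-buffered saline with methylcellulose and polyoxyethylenesorbitan monooleate. Rats received xylenol orange 90 mg/kg before treatment and calcein 10 mg/kg at 14 and 4 days pre-sacrifice. Rats were killed by cardiac puncture under ketamine/xylazine. Groups were compared with vehicle by ANOVA plus LSD test.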
# Rattus norvegicus [11] = assay: Endosteal eroded surface(%) measured Histomorphometrically after a dose of 1000 ug/kg in tibial diaphysis; assay type: functional; summary of the method: as §2
# Rattus norvegicus [12] = assay: Mineral apposition rate ([…])bone measured Histomorphometrically after a dose of 3000 ug/kg in proximal tibial metaphysis; assay type: functional
# Summary of the method: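 Ovariectomized six-month-old rats, 6-8 per group, were dosed subcutaneously once daily at 0.01–3.0 mg/kg for 60 days, starting 60 days after surgery. Vehicle was acetate-buffered saline, methylcellulose and polyoxyethylenesorbitan monooleate. Labels were xylenol orange 90 mg/kg pretreatment and calcein 10 mg/kg at 14 and 4 days before necropsy. Histomorphometry covered the proximal tibial metaphysis, 1–4 mm distal to the growth plate–metaphyseal junction. ANOVA/LSD versus vehicle.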
# Rattus norvegicus [13] = assay: Mineral apposition rate ([…])bone measured Histomorphometrically after a dose of 3000 ug/kg in tibial diaphysis; assay type: functional
# Summary of the method: (§3)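 Six-month-old rats, bilaterally ovariectomized, 6-8 per group, on natural chow. After 60 days they received once-daily subcutaneous dosing for 60 days at 0.01–3.0 mg/kg. Vehicle was acetate-buffered saline with methylcellulose and polyoxyethylenesorbitan monooleate. Labels were xylenol orange 90 mg/kg before treatment and calcein 10 mg/kg 14 and 4 days before sacrifice. Tibial histomorphometry was read under fluorescent light, with ANOVA/LSD versus vehicle.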
# Rattus norvegicus [14] = assay: Endosteal mineralizing surface Histomorphometrically after a dose of 30 ug/kg in tibial diaphysis; assay type: functional; summary of the method: as §3
# Rattus norvegicus [15] = assay: Endosteal mineralizing surface Histomorphometrically after a dose of 3000 ug/kg in tibial diaphysis; assay type: functional; summary of the method: as §3
# Rattus norvegicus [16] = assay: Periosteal mineral apposition rate ([…]) measured Histomorphometrically after a dose of 1000 ug/kg in tibial diaphysis; assay type: functional; summary of the method: as §3
# Rattus norvegicus [17] = assay: Periosteal mineralizing surface (%) measured Histomorphometrically after a dose of 3000 ug/kg in tibial diaphysis; assay type: functional
# Summary of the method: (§4)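 Rats on natural chow (1.46% Ca) were bilaterally ovariectomized at 6 months and left untreated for 60 days. They then received once-daily subcutaneous doses for 60 days, with vehicle of acetate-buffered saline, methylcellulose and polysorbate. Xylenol orange (90 mg/kg) was given before treatment and calcein (10 mg/kg) 14 and 4 days before sacrifice. Tibiae were analysed by fluorescent histomorphometry, 6-8 rats/group, ANOVA/LSD vs vehicle.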
# Rattus norvegicus [18] = assay: Trabecular no (mm)measured Histomorphometrically after a dose of 10 ug/kg in proximal tibial metaphysis; assay type: functional, Trabecula
# Summary of the method: (§5)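 Six-month-old rats were ovariectomized, and 60 days later daily subcutaneous dosing began for 60 days, with vehicle of acetate-buffered saline, methylcellulose and polysorbate. Xylenol orange (90 mg/kg) labelled bone pre-treatment and calcein (10 mg/kg) 14 and 4 days pre-sacrifice. Histomorphometry covered the proximal tibial metaphysis 1-4 mm distal to the growth plate-metaphyseal junction. Groups were 6-8 rats, compared by ANOVA/LSD vs vehicle.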
# Rattus norvegicus [19] = assay: Trabecular no (mm)measured Histomorphometrically after a dose of 1000 ug/kg in proximal tibial metaphysis; assay type: functional, Trabecula; summary of the method: as §5
# Rattus norvegicus [20] = assay: connectivity density (mm-3) using micro Computed Tomography(CT) after a does of 300 ug/kg in Vertebral Bone; assay type: functional
# Summary of the method: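 Rats were ovariectomized at 6 months of age and, after 60 days, dosed subcutaneously once daily for 60 days, with vehicle of acetate-buffered saline, methylcellulose and polysorbate. At necropsy the fifth lumbar vertebra was scanned by micro-CT to obtain cancellous architecture. Groups were 6-8 rats; results were compared to vehicle by ANOVA with least significant difference test.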
# Rattus norvegicus [21] = assay: Tissue area (mm) measured Histomorphometrically after a dose of 30 ug/kg in tibial diaphysis; assay type: functional; summary of the method: as §4
# Rattus norvegicus [22] = assay: Derived trabecular thickness (um) measured using micro Computed Tomography(CT) after a dose of 3000 ug/kg in Vertebral Bone; assay type: functional, Trabecula; summary of the method: as §1
# Rattus norvegicus [23] = assay: Periosteal mineralizing surface (%) measured Histomorphometrically after a dose of 1000 ug/kg in tibial diaphysis; assay type: functional; summary of the method: as §4
smiles,measurement,setting,value
CP(=O)(O)CCC/C=C\C[C@@H]1[C@@H](/C=C/[C@@H](O)COc2ccccc2)[C@H](O)C[C@@H]1O,IC50,[1],> 10 µM
same,Activity,Rattus norvegicus [2],322.61%
same,Activity,Rattus norvegicus [3],2.23%
same,Activity,Rattus norvegicus [4],5.84%
same,Activity,Rattus norvegicus [5],5.72%
same,Activity,Rattus norvegicus [6],320.16%
same,Activity,Rattus norvegicus [7],20.13%
same,Derived trabecular number,Rattus norvegicus [8],4.71 mm-1
same,Derived trabecular thickness,Rattus norvegicus [9],80.6 µm
same,Endosteal eroded surface,Rattus norvegicus [10],2.3%
same,Endosteal eroded surface,Rattus norvegicus [11],2.74%
same,Mineral apposition rate,Rattus norvegicus [12],0.94 µm/day
same,Mineral apposition rate,Rattus norvegicus [13],1.03 µm/day
same,Endosteal mineralizing surface,Rattus norvegicus [14],28.72%
same,Endosteal mineralizing surface,Rattus norvegicus [15],29.4%
same,Periosteal mineral apposition rate,Rattus norvegicus [16],0 µm/day
same,Periosteal mineralizing surface,Rattus norvegicus [17],11.109%
same,Trabecular no.,Rattus norvegicus [18],0.58 1/mm
same,Trabecular no.,Rattus norvegicus [19],1.64 1/mm
same,Connectivity density,Rattus norvegicus [20],66.71 mm**-3
same,Tissue area,Rattus norvegicus [21],5.19 mm
same,Derived trabecular thickness,Rattus norvegicus [22],83.8 µm
same,Periosteal mineralizing surface,Rattus norvegicus [23],10.35%
